Experimental data reported in ChEMBL document CHEMBL2375304, “Synthesis and anticancer activity of novel 2-pyridyl hexahyrocyclooctathieno[2,3-d]pyrimidine derivatives” (2013).

How the values were obtained:
Type in all cases: functional
KM12 = assay: Growth inhibition of human KM12 cells after 48 hrs by Sulforhodamine B assay; details: KM12, 48 h
Procedure, shortened: (§1)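 Five-concentration SRB assay using 10-fold or ½-log serial dilutions from a DMSO stock. Exposure is 48 h at 37 °C in 5% CO2 after 24 h preincubation. TCA fixation is followed by SRB staining and a reading at 515 nm. Percentage growth is computed from time-zero, control and treated absorbances. GI50 is the concentration where [(Ti−Tz)/(C−Tz)]×100 = 50, read from the plot against log concentration.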

A549 = assay: Growth inhibition of human A549/ATCC cells after 48 hrs by Sulforhodamine B assay; details: A549, 48 h; procedure, shortened: as §1
OVCAR-5 = assay: Growth inhibition of human OVCAR5 cells after 48 hrs by Sulforhodamine B assay; details: OVCAR-5, 48 h
Procedure, shortened: (§2)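 Cells were preincubated 24 h at 37 °C, 5% CO2, and a time-zero plate was TCA-fixed. Five concentrations were made by serial dilution from a DMSO stock (400-fold the top concentration) and incubated 48 h. Adherent cells were fixed with 10% final TCA and suspension cells with 16%. Plates were stained with 0.4% SRB and read at 515 nm. GI50 is the concentration giving 50% reduction in net protein increase versus control.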

DU-145 = assay: Growth inhibition of human DU145 cells after 48 hrs by Sulforhodamine B assay; details: DU-145, 48 h; procedure, shortened: as §1
HL-60(TB) [1] = assay: Growth inhibition of human HL-60(TB) cells after 48 hrs by Sulforhodamine B assay; details: HL-60, 48 h
Procedure, shortened: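 Suspension cells pre-incubated 24 h at 37 °C, 5% CO2 before drug addition, with a time-zero plate fixed then. DMSO stocks diluted in medium with gentamicin to five concentrations (10-fold or ½-log steps); 48 h exposure. Settled cells fixed with TCA (final 16%), stained with SRB, dye dissolved in 10 mM Tris base, read at 515 nm. GI50 solved from [(Ti−Tz)/(C−Tz)]×100 = 50.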

SW-620 = assay: Growth inhibition of human SW620 cells after 48 hrs by Sulforhodamine B assay; details: SW-620, 48 h; procedure, shortened: as §2
CAKI-1 = assay: Growth inhibition of human CAKI-1 cells after 48 hrs by Sulforhodamine B assay; details: CAKI-1, 48 h; procedure, shortened: as §1
NCI-H226 = assay: Growth inhibition of human NCI-H226 cells after 48 hrs by Sulforhodamine B assay; details: NCI-H226, 48 h; procedure, shortened: as §2
TK-10 = assay: Growth inhibition of human TK10 cells after 48 hrs by Sulforhodamine B assay; details: TK-10, 48 h
Procedure, shortened: (§3)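 Five-concentration stage in the […]-cell-line panel, using 10-fold or ½-log serial dilutions made from a DMSO stock (400-fold). Cells were preincubated 24 h at 37 °C, then drug-exposed 48 h. A time-zero plate was fixed with TCA at dosing, adherent cells were fixed with cold TCA (10% final), and protein was stained with SRB, absorbance 515 nm. GI50 was where [(Ti−Tz)/(C−Tz)]×100 = 50, from the percent growth vs log concentration plot, expressed as log10 GI50.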

IGROV-1 = assay: Growth inhibition of human IGROV1 cells after 48 hrs by Sulforhodamine B assay; details: IGROV-1, 48 h; procedure, shortened: as §1
UACC-257 = assay: Growth inhibition of human UACC257 cells after 48 hrs by Sulforhodamine B assay; details: UACC-257, 48 h; procedure, shortened: as §3
SNB-75 = assay: Growth inhibition of human SNB75 cells after 48 hrs by Sulforhodamine B assay; details: SNB-75, 48 h; procedure, shortened: as §2
786-0 = assay: Growth inhibition of human 786-0 cells after 48 hrs by Sulforhodamine B assay; details: 786-0, 48 h; procedure, shortened: as §1
HOP-92 = assay: Growth inhibition of human HOP92 cells after 48 hrs by Sulforhodamine B assay; details: HOP-92, 48 h; procedure, shortened: as §1
NCI-H322M = assay: Growth inhibition of human NCI-H322M cells at 10^-5 M after 48 hrs by Sulforhodamine B assay relative to control; details: read-out: GI
Procedure, shortened: (§4)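 Single-dose primary screen at 10⁻⁵ M across 49 lines. Cells were plated 24 h beforehand, with a TCA-fixed time-zero plate, then exposed 48 h at 37 °C, 5% CO2. Cells were fixed with cold TCA, stained with SRB and read at 515 nm. Percent growth was calculated against time-zero and untreated-control absorbances.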

COLO 205 = assay: Growth inhibition of human COLO205 cells at 10^-5 M after 48 hrs by Sulforhodamine B assay relative to control; details: COLO 205, 48 h, read-out: GI
Procedure, shortened: (§5)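 Single-dose screen at 10⁻⁵ M. Cells are preincubated 24 h at 37 °C in 5% CO2, then exposed to the compound, diluted from a DMSO stock into medium with gentamicin, for 48 h. Adherent cells are fixed with cold TCA (final 10%) and suspension cells with TCA (final 16%). Cells are stained with 0.4% SRB in 1% acetic acid and bound dye is read at 515 nm. Percent growth inhibition is taken against control wells and time-zero plates.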

U-251 = assay: Growth inhibition of human U251 cells at 10^-5 M after 48 hrs by Sulforhodamine B assay relative to control; details: U-251, 48 h, read-out: GI
Procedure, shortened: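 Single-dose stage: compound tested at 10⁻⁵ M in the 49-cell-line panel. Cells grew 24 h at 37 °C, 5% CO₂ before drug addition. Drug stock was in DMSO at 400-fold, diluted in medium with gentamicin. After 48 h exposure, adherent cells were fixed with cold TCA (10% final) and stained with 0.4% SRB in 1% acetic acid. Dye was solubilized in 10 mM Tris, read at 515 nm. Growth percentage was taken relative to untreated control and time-zero plates.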

SN12C = assay: Growth inhibition of human SN12C cells at 10^-5 M after 48 hrs by Sulforhodamine B assay relative to control; details: read-out: GI; procedure, shortened: as §4
HCT-15 = assay: Growth inhibition of human HCT15 cells at 10^-5 M after 48 hrs by Sulforhodamine B assay relative to control; details: HCT-15, 48 h, read-out: GI; procedure, shortened: as §5
MDA-MB-435 = assay: Growth inhibition of human MDA-MB-435 cells at 10^-5 M after 48 hrs by Sulforhodamine B assay relative to control; details: MDA-MB-435, 48 h, read-out: GI; procedure, shortened: as §5
HL-60(TB) [2] = assay: Growth inhibition of human HL-60(TB) cells at 10^-5 M after 48 hrs by Sulforhodamine B assay relative to control; details: HL-60, 48 h, read-out: GI
Procedure, shortened: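 First-stage single-dose screen at 10⁻⁵ M. Cells pre-incubated 24 h at 37 °C, 5% CO2, then exposed to drug for 48 h. Settled cells fixed with TCA (final 16%), SRB-stained and read at 515 nm. Percentage growth inhibition is derived from treated, untreated control and time-zero absorbances.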

OVCAR-3 = assay: Growth inhibition of human OVCAR3 cells at 10^-5 M after 48 hrs by Sulforhodamine B assay relative to control; details: OVCAR-3, 48 h, read-out: GI; procedure, shortened: as §4
RPMI-8226 = assay: Growth inhibition of human RPMI8226 cells at 10^-5 M after 48 hrs by Sulforhodamine B assay relative to control; details: RPMI-8226, 48 h, read-out: GI; procedure, shortened: as §4
SF-295 = assay: Growth inhibition of human SF295 cells at 10^-5 M after 48 hrs by Sulforhodamine B assay relative to control; details: SF-295, 48 h, read-out: GI; procedure, shortened: as §4

Structure (SMILES) | GI50 (KM12) [µM] | GI50 (A549) [µM] | GI50 (OVCAR-5) [µM] | GI50 (DU-145) [µM] | GI50 (HL-60(TB) [1]) [µM] | GI50 (SW-620) [µM] | GI50 (CAKI-1) [µM] | GI50 (NCI-H226) [µM] | GI50 (TK-10) [µM] | GI50 (IGROV-1) [µM] | GI50 (UACC-257) [µM] | inhibition of growth at 10 µM (NCI-H322M) [%] | inhibition of growth at 10 µM (COLO 205) [%] | inhibition of growth at 10 µM (U-251) [%] | inhibition of growth at 10 µM (SN12C) [%] | inhibition of growth at 10 µM (HCT-15) [%] | inhibition of growth at 10 µM (MDA-MB-435) [%] | inhibition of growth at 10 µM (HL-60(TB) [2]) [%] | inhibition of growth at 10 µM (OVCAR-3) [%] | inhibition of growth at 10 µM (RPMI-8226) [%] | other results
COc1ccc(N2CCN(c3nc(-c4ccccn4)nc4sc5c(c34)CCCCCC5)CC2)cc1 | 5.13 | 3.24 | 51.3 | 28.2 | 4.07 | 5.13 | 5.37 | 6.46 | > 100 | 5.37 | 7.24 |  |  |  |  |  |  |  |  |  | GI50 (SNB-75): 26.3 µM; GI50 (786-0): 8.51 µM; GI50 (HOP-92): 3.24 µM
Clc1nc(-c2ccncc2)nc2sc3c(c12)CCCCCC3 |  |  |  |  |  |  |  |  |  |  |  | 3.46 | -16.6 | -0.32 | 4.53 | 0.89 | 3.14 | 3.12 | -5.97 | 0.89 | 
CN1CCN(c2nc(-c3ccncc3)nc3sc4c(c23)CCCCCC4)CC1 | 13.5 | 11.5 | 10.7 | 12.6 | 12.6 | 12 | 3.47 | 10.5 | 6.76 | 8.13 | 10.7 |  |  |  |  |  |  |  |  |  | GI50 (SNB-75): 1.38 µM; GI50 (786-0): 4.79 µM; GI50 (HOP-92): 0.661 µM
c1ccc(N2CCN(c3nc(-c4ccncc4)nc4sc5c(c34)CCCCCC5)CC2)cc1 |  |  |  |  |  |  |  |  |  |  |  | -2.96 | -1.65 | 0.24 | -12.2 | 2.1 | 2.52 | 2.53 | 7.59 | 3.42 | inhibition of growth at 10 µM (SF-295): 6.51%
c1ccc(-c2nc(N3CCOCC3)c3c4c(sc3n2)CCCCCC4)nc1 | 4.27 | 3.55 | 10.2 | 6.92 | 4.47 | 8.91 | 2.29 | 5.01 | 9.33 | 3.16 | 11 |  |  |  |  |  |  |  |  |  | GI50 (SNB-75): 7.08 µM; GI50 (786-0): 11.7 µM; GI50 (HOP-92): 0.617 µM
NNc1nc(-c2ccncc2)nc2sc3c(c12)CCCCCC3 |  |  |  |  |  |  |  |  |  |  |  | 3.42 | 2.31 | 6.15 | 4.3 | 7.32 | 1.01 | 16.4 | -0.84 | 12.1 | inhibition of growth at 10 µM (SF-295): 6.22%
COc1ccc(N2CCN(c3nc(-c4ccncc4)nc4sc5c(c34)CCCCCC5)CC2)cc1 |  |  |  |  |  |  |  |  |  |  |  | -7.78 | 5.76 | 15.8 | 31.8 | 17.7 | 4.86 | 15.2 | 9.75 | 28.8 | inhibition of growth at 10 µM (SF-295): 11.5%
